Data set [1] deals with prostate cancer cells (C4-2, CWR22Rv1, PC-3, DU145). As to the kind of experiment: Cell viability assay, AR-positive and AR-negative prostate cancer cells. Format: cell-based. As to conditions: 48 h treatment. In outline: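 Cells were seeded in 96-well plates in multiple wells and allowed to adhere. They were then exposed for 48 h to graded concentrations of test compound, nano vehicle (Se nanoparticles without peptide) or free peptide. CCK-8 reagent was added for 2 h, then absorbance was read at 450 nm. Data were normalised to the untreated group and given as mean ± SD.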

Data set [2] addresses p300/MDM2 binding in 293T cells (Homo sapiens, UniProt Q00987+Q09472). As to the kind of experiment: Co-immunoprecipitation of p300 and MDM2. The data set is classed as cell-based. As to conditions: 293T cells transfected with HA-p300 or Flag-MDM2. In outline: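 293T cells were transfected with HA-p300 or Flag-MDM2 plasmids. They were lysed 15 min on ice in IP buffer with protease and phosphatase inhibitors, then spun at 13,000×g for 15 min at 4 °C. Supernatants were incubated with anti-HA agarose beads for 12 h at 4 °C, with or without test compound. Beads were washed, boiled 5 min in loading buffer and analysed by Western blot.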

For the next data set, the system named is CWR22Rv1 xenografts. The data set is described as follows: CWR22Rv1 xenograft mouse model. Format: in vivo, BALB/c nude mice. The essentials: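 Thirty-five male 4-week-old BALB/c nude mice were randomised into 7 groups of 5. Each received 6 × 10⁶ 22Rv1 cells mixed 1:1 with Matrigel, injected s.c. into the right shoulder. After tumours formed, dosing was i.p. every other day for 21 days, with reference agents also at 5 mg/kg. Volume was calculated as length × width²/2. Tumours went to H&E or IHC, scored as intensity (0–3) × positive-cell percentage grade (1–4).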

The subject of data set [3] is prostate cancer cells. As to the kind of experiment: Cell internalization by confocal microscopy and flow cytometer. The data set is classed as cell-based. The note with it: 500 nM rhodamine-labeled drug. In outline: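 C4-2 cells were incubated with 500 nM rhodamine-labelled test compound, and nuclei were stained with DAPI. Imaging was by confocal microscopy, with identical excitation wavelength and detector gain for all images.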
(In general: Flow cytometry measures light scatter and fluorescence of single cells or particles in a stream.)

Data set [4] relates to prostate cancer cells. The data set is described as follows: Wound healing and transwell invasion assays. The data set is classed as cell-based. As to conditions: wound healing 24 h and 48 h; transwell 36 h. In outline: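 For wound healing, confluent PC3 and DU145 monolayers were scratched with a 200 μl tip and rinsed with PBS. Test compound was added in serum-free medium, and wounds were photographed at 24 h and 48 h.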

The next data set deals with p53. The data set is described as follows: Immunoblotting of p53 and downstream proteins. The data set is classed as cell-based. As to conditions: C4-2 and CWR22Rv1 cells, 1μM. The essentials: (§1)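 Drug treatment lasted 24 h unless otherwise stated. Cells were PBS-washed, lysed, and lysates spun at 13,000×g for 15 min at 4 °C, then BCA-quantified and boiled 5 min. Equal protein was run on 6–10% Tris-glycine SDS-PAGE and transferred to PVDF. Membranes were blocked 1 h in 5% milk, incubated with primary antibody (in 3% BSA/TBST) overnight at 4 °C, then secondary antibody 1 h at room temperature. Detection was by ECL.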
(In western blotting, separated proteins are transferred to a membrane and probed.)

In the next data set the target is CBP (Homo sapiens, UniProt Q92793). As to the kind of experiment: Immunoblotting of CBP in prostate cancer cells. Format: cell-based. The note with it: immunoblot. In outline: as §1
The subject of another data set is PC-3 xenografts. As to the kind of experiment: PC-3 xenograft mouse model. Format: in vivo, BALB/c nude mice. In outline:
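Twenty-five male 4-week-old BALB/c nude mice were randomised into 5 groups of 5 and received 8 × 10⁶ PC-3 cells s.c. into the right shoulder. Dosing began once tumours reached about 200 mm³, about 3 weeks later. Mice received PBS, peptide control, nano vehicle, test compound or a reference inhibitor at 5 mg/kg i.p. every other day for 18 days. Volume was calculated as length × width²/2. Tumours and organs went to H&E, Ki-67 and TUNEL staining. Mean ± SD, t-test.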

A further data set concerns C4-2 and PC-3 cells. The data set is described as follows: Apoptosis detection by flow cytometry. The note with it: high concentrations, 24 h. The data set is classed as cell-based, human. The essentials: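 Cells were plated at 3 × 10⁵ cells/ml in 6-well plates. Treatment ran 24 h with test compound alongside untreated, nano vehicle and free peptide controls. Cells were harvested, stained with an apoptosis detection kit per its protocol and analysed on a FACSCalibur flow cytometer.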

The test system of another data set is NE1.3 and H660 cells. The data set is described as follows: Apoptosis detection by flow cytometry. The data set is classed as cell-based. As to conditions: 24 h. The essentials: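 NE1.3 cells were grown in medium with 10% androgen-removed FBS. H660 cells were grown in RPMI 1640 with 5% FBS, insulin, transferrin, selenite, hydrocortisone, β-estradiol and 4 mM final L-glutamine. Cells were seeded at 3 × 10⁵ cells/ml in 6-well plates and exposed for 24 h to test compound, untreated, nano vehicle or peptide controls. They were processed with an apoptosis detection kit per protocol and analysed on a FACSCalibur flow cytometer.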

A short description of data set [5]: Biodistribution by fluorescence imaging. The data set is classed as in vivo, mice. As to conditions: rhodamine-labeled drug, i.p., PC-3 xenograft models, 0-72 h. The essentials:
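Tumour-bearing mice received rhodamine B-labelled test compound i.p., with injections timed to give exposures of 0, 12, 24, 48 and 72 h. Mice were then euthanised. Heart, liver, spleen, lungs and kidneys were excised and imaged at once on a small-animal in vivo fluorescence system. Distribution was scored by fluorescence intensity.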

The test system of data set [6] is prostate cancer cells (PC-3, DU145, C4-2, CWR22Rv1). The data set is described as follows: Colony formation assay. The data set is classed as cell-based. As to conditions: 20 days treatment. In outline: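 Cells were plated in 6-well plates and allowed to attach for 48 h. They were then treated with graded concentrations of test compound for 20 days. Wells were PBS-washed, fixed 30 min in 4% paraformaldehyde and stained 30 min with 0.1% crystal violet. Colonies were counted from images.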

Another data set has as its target p300 (Homo sapiens, UniProt Q09472). The data set is described as follows: Immunoblotting of p300 degradation in prostate cancer cells. Format: cell-based. As to conditions: for p300 degradation in prostate cancer cells: immunoblot, 24 h. The essentials:
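AR-positive and AR-negative prostate cancer cells were exposed for 24 h to a range of concentrations of the test compound (Se-nanoparticle-loaded peptide PROTAC). Cells were PBS-washed three times before harvest and lysates were immunoblotted for p300. Secondary antibody was applied for 1 h at room temperature, with 3 × 5 min TBST washes. Detection was by ECL chemiluminescence.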

For data set [7], the target named is rhodamine-labeled peptide p300 PROTAC drug. The data set is described as follows: fluorescence polarisation. On the technique in general: Fluorescence polarisation rises when a labelled molecule tumbles more slowly, as on binding a larger partner.

Data on five substances can be found in article PMC11261775 (eBioMedicine, 2024).

By Kd is commonly meant the concentration at which binding is half-saturated.

p300, sequence (Q09472 whole entry): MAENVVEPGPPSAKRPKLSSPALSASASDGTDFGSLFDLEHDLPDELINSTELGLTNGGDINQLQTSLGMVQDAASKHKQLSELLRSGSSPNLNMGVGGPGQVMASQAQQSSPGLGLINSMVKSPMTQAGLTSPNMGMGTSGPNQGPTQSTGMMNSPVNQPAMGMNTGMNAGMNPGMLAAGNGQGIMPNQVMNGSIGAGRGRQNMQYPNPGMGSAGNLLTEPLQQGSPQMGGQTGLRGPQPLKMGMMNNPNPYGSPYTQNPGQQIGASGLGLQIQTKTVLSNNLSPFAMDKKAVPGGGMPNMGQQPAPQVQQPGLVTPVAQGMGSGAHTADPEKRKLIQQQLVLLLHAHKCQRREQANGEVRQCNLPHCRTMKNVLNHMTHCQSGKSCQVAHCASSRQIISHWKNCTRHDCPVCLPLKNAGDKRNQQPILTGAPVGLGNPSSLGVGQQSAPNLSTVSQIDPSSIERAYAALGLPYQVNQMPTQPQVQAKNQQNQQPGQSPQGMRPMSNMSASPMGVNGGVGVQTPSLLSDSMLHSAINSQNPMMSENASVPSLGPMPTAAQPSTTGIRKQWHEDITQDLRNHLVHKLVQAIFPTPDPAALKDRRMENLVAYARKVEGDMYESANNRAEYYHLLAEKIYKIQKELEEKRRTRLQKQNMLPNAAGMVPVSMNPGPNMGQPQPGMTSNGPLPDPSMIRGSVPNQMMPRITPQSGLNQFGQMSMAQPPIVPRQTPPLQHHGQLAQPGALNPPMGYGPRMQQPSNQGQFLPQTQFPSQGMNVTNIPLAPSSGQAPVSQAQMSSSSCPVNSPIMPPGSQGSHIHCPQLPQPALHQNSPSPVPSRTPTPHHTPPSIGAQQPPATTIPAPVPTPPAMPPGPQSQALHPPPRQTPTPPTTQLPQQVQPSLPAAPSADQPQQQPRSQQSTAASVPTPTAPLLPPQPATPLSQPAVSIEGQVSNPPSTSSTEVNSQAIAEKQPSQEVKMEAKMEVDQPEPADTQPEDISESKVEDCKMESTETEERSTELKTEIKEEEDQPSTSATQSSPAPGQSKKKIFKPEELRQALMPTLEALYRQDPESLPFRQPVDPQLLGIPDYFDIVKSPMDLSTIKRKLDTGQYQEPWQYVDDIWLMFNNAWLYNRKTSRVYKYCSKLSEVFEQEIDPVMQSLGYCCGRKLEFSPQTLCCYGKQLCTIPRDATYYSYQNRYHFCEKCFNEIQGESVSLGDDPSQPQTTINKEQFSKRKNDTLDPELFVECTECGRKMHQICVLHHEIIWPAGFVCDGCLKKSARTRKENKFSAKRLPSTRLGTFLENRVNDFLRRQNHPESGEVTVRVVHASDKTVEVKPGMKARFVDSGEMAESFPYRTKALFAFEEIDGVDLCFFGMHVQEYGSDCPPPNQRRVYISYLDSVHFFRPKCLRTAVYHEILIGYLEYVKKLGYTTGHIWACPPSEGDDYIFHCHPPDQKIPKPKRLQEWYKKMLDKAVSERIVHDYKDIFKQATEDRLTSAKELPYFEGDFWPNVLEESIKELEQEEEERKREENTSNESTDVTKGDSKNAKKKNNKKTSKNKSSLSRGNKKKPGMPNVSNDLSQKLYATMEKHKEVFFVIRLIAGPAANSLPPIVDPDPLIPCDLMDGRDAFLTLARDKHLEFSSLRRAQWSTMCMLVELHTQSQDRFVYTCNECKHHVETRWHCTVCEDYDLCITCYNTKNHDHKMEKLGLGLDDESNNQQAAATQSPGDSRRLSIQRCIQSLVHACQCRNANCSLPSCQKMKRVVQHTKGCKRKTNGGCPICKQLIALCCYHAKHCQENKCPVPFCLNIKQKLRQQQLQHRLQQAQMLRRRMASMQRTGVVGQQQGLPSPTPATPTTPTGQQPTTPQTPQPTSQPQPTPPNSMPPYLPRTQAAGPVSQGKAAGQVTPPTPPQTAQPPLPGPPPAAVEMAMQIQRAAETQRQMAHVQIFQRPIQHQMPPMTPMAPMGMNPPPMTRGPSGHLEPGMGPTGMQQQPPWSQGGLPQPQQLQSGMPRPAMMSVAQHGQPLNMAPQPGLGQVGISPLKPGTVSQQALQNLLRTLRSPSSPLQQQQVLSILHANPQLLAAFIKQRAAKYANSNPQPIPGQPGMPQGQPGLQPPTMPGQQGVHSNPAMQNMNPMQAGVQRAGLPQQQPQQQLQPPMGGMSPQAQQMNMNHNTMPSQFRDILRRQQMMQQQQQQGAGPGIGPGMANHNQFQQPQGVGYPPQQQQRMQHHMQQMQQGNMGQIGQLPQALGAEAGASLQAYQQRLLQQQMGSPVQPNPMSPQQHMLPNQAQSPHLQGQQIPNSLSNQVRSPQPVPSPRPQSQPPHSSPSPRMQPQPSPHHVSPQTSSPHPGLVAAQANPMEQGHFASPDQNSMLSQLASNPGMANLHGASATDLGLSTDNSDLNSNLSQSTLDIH
p300/MDM2 binding in 293T cells, sequence (Q09472 whole entry): as above
p300/MDM2 binding in 293T cells, sequence (Q00987 whole entry): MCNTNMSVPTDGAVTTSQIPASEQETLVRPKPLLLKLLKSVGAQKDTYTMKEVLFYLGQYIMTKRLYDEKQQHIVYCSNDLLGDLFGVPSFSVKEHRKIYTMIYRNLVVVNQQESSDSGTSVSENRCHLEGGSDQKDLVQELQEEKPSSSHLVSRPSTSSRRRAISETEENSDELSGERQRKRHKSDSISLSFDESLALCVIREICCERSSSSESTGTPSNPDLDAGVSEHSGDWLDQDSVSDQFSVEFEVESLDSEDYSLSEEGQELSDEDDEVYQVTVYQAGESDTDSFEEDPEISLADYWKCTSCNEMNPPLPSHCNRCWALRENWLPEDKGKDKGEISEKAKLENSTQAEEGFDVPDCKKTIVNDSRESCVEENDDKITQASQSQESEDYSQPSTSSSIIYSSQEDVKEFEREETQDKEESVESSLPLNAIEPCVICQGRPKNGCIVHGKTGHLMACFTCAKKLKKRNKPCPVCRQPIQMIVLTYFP

As for “CPWIWDGDNKDDNSTDGGGSGGGTSFEQFWAWLWP [free peptide control]”, the “Toxicity in prostate cancer cells (cell viability)” value in data set [1] is “no toxicity”.

As to “CPWIWDGDNKDDNSTDGGGSGGGTSFEQFWAWLWP [p300 PROTAC drug]”, the “Binding of p300 to MDM2 in presence of drug” value in data set [2] was “significantly enhanced”. The “Effect on CWR22Rv1 tumor growth” value with CWR22Rv1 xenografts (5 mg/kg i.p. every other day for 21 days, n = 5 per group) is reported as “significant efficacy in vivo”. In addition, the “IHC of CWR22Rv1 tumors (p300, AR, Ki-67, TUNEL)” value in the data set with CWR22Rv1 xenografts (5 mg/kg i.p., n = 5) was “effectively degraded the p300, AR and Ki-67, and effectively induced the increase of tumor apoptosis”. The “Efficacy relative to comparator drugs, CWR22Rv1 model” value with CWR22Rv1 xenografts (all at 5 mg/kg i.p. every other day) was “better efficacy compared with I-CBP112, dCBP-1, and JQAD1”. Also, the Cell internalization result with prostate cancer cells [3] was “internalization of the p300 PROTAC drug in a time-dependent manner”. In the data set with prostate cancer cells [4], the Migration and invasion entry was “effectively inhibit the migration and invasion”. The “Protein level of p53 and downstream proteins” value in the data set with p53 is “effectively increased the protein level of p53 and its downstream proteins”. Besides, the “Reduction of CBP in prostate cancer cells” value at CBP was “notably weaker compared to its effect on p300”. For the same substance, the “Effect on PC-3 tumor growth” value with PC-3 xenografts (5 mg/kg i.p. every 2 days for 18 days, n = 5 per group) is on record as “significant efficacy in vivo”. For the same substance, the “Efficacy relative to I-CBP112, PC-3 model” value with PC-3 xenografts (same dose, 5 mg/kg) is on record as “better efficacy compared to small molecular p300/CBP inhibitor I-CBP112 at the same dose”. Also, in the data set with C4-2 and PC-3 cells, the “Apoptosis induction, AR-positive and AR-negative cell lines” value is given as “effectively induced apoptosis”. In addition, the “Apoptosis induction, NEPC cells” value with NE1.3 and H660 cells was “effectively induced apoptosis”. Moreover, the Biodistribution entry in [5] was “accumulated within the tumor”. The Colony formation entry in data set [6] is “effectively inhibited colony formation”. The “Concentration eliminating the p300 protein” value at p300 (different prostate cancer cell lines) is reported as “under 1 μM”. On p300, the “p300 degradation in prostate cancer cells” value is “effectively degraded p300”.

For JQAD1 [reference compound], the “p300 degradation in prostate cancer cells” value at p300 is recorded as “poor performance”.

In data set [7], “MDM2 N-terminal domain (domain or fragment)” came in with a Kd of 101 nM.

With p300 CH1 domain (domain or fragment), the Kd in data set [7] stood at 78.3 nM.
